XBP1 UPR activ – activators of adaptive XBP1 UPR arm, primary screen, cell-based, CHO-XBP1 luciferase reporter, luminescence, uHTS; actives 0.33% (n = 330,000); AID 463104, 2010; activation, % at 20 µM; IRE1-XBP1 UPR activation; percent of tunicamycin response, DMSO as zero;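 active = versus positive control, 20 µM dose yields 30% or more activation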;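 note: 100% = tunicamycin at 10 µg/mL and 0% = DMSO only wells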
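Material: CHO cell line with stable XBP1 luciferase reporter; buffer or medium: F12 medium containing 10% fetal bovine serum; compound: single point, 20 µM final compound, 1% DMSO; incubation: 6 h treatment, 37 °C; measured by: glow luminescence from Steady-Glo reagent; evaluation: activation, % of tunicamycin; control set: tunicamycin high, DMSO low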
CHOP inh – inhibitors of CHOP promoter induction, primary screen, cell-based, unfolded protein response, luciferase reporter | CHO-K1 CHOP-promoter luciferase, tunicamycin-induced, 15-18 h | inhibition, % at 10 µM | actives 3.8% (n = 220,000);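 active = compounds that reduced the stress-induced luciferase reporter signal by more than about 70% of percent inhibition, limit read from the data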;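 note: 0% = tunicamycin plus vehicle and 100% = wells without tunicamycin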
TLR9-MyD88 inh – inhibitors of TLR9-MyD88 association in cells, primary screen, cell-based, CHO, BLA complementation, fluorescence. Toll-like receptor 9 (Homo sapiens) + Myeloid differentiation primary response protein …. CCF4 FRET ratio. inhibition, % at 4.98 µM. actives 0.21% (n = 340,000). AID 504734, 2011;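 active = inhibition above the mean over all tested compounds plus 3 SD, cut at about 21% in these data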;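 note: 0% = DMSO only wells and 100% = clavulanate BLA inhibitor control wells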
NOD2-RIPK2 inh – NOD2-RIPK2 binding disruptors in cells, primary screen, fluorescence, CHO cells, BLA complementation; Receptor-interacting serine/threonine-protein kinase 2 (Homo sapiens), O43353; CCF4 ratio; inhibition, % at 4.98 µM; actives 0.38% (n = 360,000); in the data active = inhibition above about 21%;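 note: 0% = vehicle only and 100% = reference blocker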
UPR CHOP act – activators of apoptotic CHOP UPR arm, primary screen, cell-based, CHO-CHOP luciferase reporter, luminescence, uHTS; activation, % at 10 µM; AID 449763, 2010; actives 0.34% (n = 330,000); UPR activation; percent of tunicamycin response over DMSO baseline;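 active = at 10 µM dose, activation of 40% or more, normalized to positive control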;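 note: 100% = tunicamycin at 10 µg/mL and 0% = DMSO alone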
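Test system: CHO-CHOP cells, stable luciferase reporter of PERK-eIF2a-CHOP signalling | Quantity: 500 CHO-CHOP cells per well | Buffer or medium: F12 plus 10% serum | Compound dosing: 10 µM single point, 0.5% DMSO | Schedule: 6 h compound treatment, 37 °C | Signal: Luciferase luminescence | Control set: Tunicamycin high control, DMSO low control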
TLR4 MyD88 comp – inhibitors of TLR4-MyD88 association in cells, primary screen, cell-based, HeLa CL3-4, BLA complementation, FRET ratio. Toll-like receptor 4 (Homo sapiens) + Myeloid differentiation primary response protein …. HeLa CL3-4 TLR4/MyD88 BLA complementation. inhibition, % at 8.4 µM. actives 0.18% (n = 200,000); in the data active = inhibition above about 25%;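 note: 0% = vehicle and 100% = reference inhibitor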
UPR CHOP confirm – activators of apoptotic CHOP UPR arm, confirmation, cell-based, CHO-CHOP luciferase reporter, single concentration. shares compounds with UPR CHOP act. CHO-CHOP cells, CHOP-luciferase reporter luminescence; percent of tunicamycin response, DMSO as zero. activation, % at 10 µM. actives 64% (n = 1,000). AID 463112, 2010; in the data active = activation above about 33%;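 note: 0% = DMSO wells and 100% = tunicamycin 10 µg/mL wells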
* = called active by the depositor; x = no result given. Only a selection was taken, and hits are over-represented in it overall.

SMILES	XBP1 UPR activ	CHOP inh	TLR9-MyD88 inh	NOD2-RIPK2 inh	UPR CHOP act	TLR4 MyD88 comp	UPR CHOP confirm
O=C(CSc1ccc2ccccc2c1)NCCc1ccc(O)c(O)c1	11	-113	6	4	55*	1	46*
COc1ccc(CCNC(=O)c2coc(=O)c(Br)c2)cc1	-1	x	x	x	116*	x	56*
O=S(=O)(c1cc(-c2nc3ccccc3s2)ccc1Cl)N1CCOCC1	x	-12	x	x	x	9	x
CC(C)(C)c1ccc(/C=C(\c2nc3ccccc3[nH]2)S(=O)(=O)c2ccccc2)cc1	11	x	2	6	56*	x	71*
CCc1nc2c(OCc3ccc(Cl)cc3)cccn2c1N(C=O)Cc1ccc(OC)cc1	x	x	x	1	x	x	x
Cc1noc(C)c1CSc1nc2ccccc2s1	1	-14	4	-13	0	2	x
Oc1ccc(/C=N/N2CCCCC2)cc1O	5	x	-6	4	179*	x	38*
COc1ccc2c(c1)CCc1c(C(=O)Nc3cc(C)n(Cc4ccc(Cl)cc4)n3)noc1-2	142*	93*	-6	-14	107*	4	121*
Oc1ccc(-c2cn3ccccc3n2)cc1O	-1	x	5	3	155*	x	33*
Cc1ccc(/C(O)=C2\C(=O)C(=O)N(C)C2c2cccc([N+](=O)[O-])c2)cc1 (centres undefined)	-3	x	-8	16	1	x	x
COc1cc(CSc2nc(-c3ccccc3)cc(=O)[nH]2)cc(OC)c1	-2	x	0	-5	2	x	x
CCCCOC(=O)/C=C\C(=O)NC(N)=O	-5	-24	3	8	88*	x	121*
O=C(/C=C/c1ccc(O)c(O)c1)c1ccccc1O	5	-127	3	-12	93*	x	81*
O=C(CCCCCNC(=O)N1CCn2c1nc1ccccc12)N[C@@H](Cc1ccccc1)C(=O)O	-1	x	0	-6	-1	x	x
COc1ccc(Nc2oc(-c3ccc(OC)cc3)nc2C#N)cc1	9	-12	1	0	9	x	x
Cc1cccc(NC(=O)c2c(F)c(F)c(F)c(F)c2F)c1	-1	40	-2	-6	1	-5	x
COCCn1c(N)c(Sc2ccc([N+](=O)[O-])cc2)c(=O)[nH]c1=O	0	-6	1	5	0	7	x
Cc1cccc(NCC(=O)N/N=C/c2ccc(Br)cc2)c1	3	68	-1	-4	1	-2	x
Cc1cccc(OCCN2CSC(=S)N(C)C2)c1	6	-68	-2	-5	59*	-11	35*
CN(C)C(CNC(=S)Nc1cccc(Cl)c1)c1ccccc1 (centres undefined)	-2	-22	-10	-1	-1	-3	x
O=C(/C=C/c1c(F)cccc1Cl)c1ccc(O)cc1	-3	-79	2	-5	60*	x	2
O=C(N/N=C/c1ccc(Cl)c([N+](=O)[O-])c1)c1cc(-c2ccc3c4c(cccc24)CC3)n[nH]1	1	77*	-8	3	43*	x	14
Cc1ccc(C(C[N+](=O)[O-])Sc2ccc(N)cc2)cc1 (centres undefined)	-4	-9	-6	2	117*	x	-6
Cc1ccc(S(=O)(=O)NC2OC(=O)C(Cl)=C2Cl)cc1 (centres undefined)	-5	-78	-16	-11	63*	4	15
O=c1c2ccccc2c(-c2cccc(C(F)(F)F)c2)nn1-c1ccccc1	-4	29	-1	-9	1	x	x
SMILES	XBP1 UPR activ	CHOP inh	TLR9-MyD88 inh	NOD2-RIPK2 inh	UPR CHOP act	TLR4 MyD88 comp	UPR CHOP confirm
CN1CCN(C2=C(NS(=O)(=O)c3cccs3)C(=O)c3ccccc3C2=O)CC1	-1	-38	2	-1	4	x	x
O=C1c2ccccc2C(=O)N1CCCCN(C(=O)c1ccco1)c1ccc(Cl)cc1	5	60	-14	3	-1	9	x
COc1cccc(CNC(=O)COC(=O)c2ccc(N3CCCC3=O)cc2)c1	x	x	-3	0	x	x	x
CC(C)(C)c1ccc(OCc2ccc(C(=O)N/N=C/c3ccc(O)c(O)c3)cc2)cc1	20	28	1	-3	41*	-4	27
O=C(NC1CCCC1)C(c1ccc(Cl)cc1)N(Cc1ccc(F)cc1)C(=O)CCl (centres undefined)	8	46	-3	-10	113*	9	88*
O=C(CNC(=O)OCc1ccccc1)Nc1ccc(F)cc1	0	x	8	-1	0	x	x
CC(=O)Nc1ccc2nc(NC(=O)c3ccc([N+](=O)[O-])o3)sc2c1	1	x	-7	-11	61*	x	25
COc1ccc(CCNC(=O)C2CCC(CNc3c(N4CCCC4)c(=O)c3=O)CC2)cc1OC (centres undefined)	-1	-6	6	-10	-1	16	x
O=C(/C=C/c1ccc(O)c(O)c1)OCCc1ccccc1	6	-17	10	11	52*	x	145*
O=c1oc2c(CN3CCCCC3)c(O)ccc2cc1-c1nc2ccccc2[nH]1	x	x	5	0	x	x	x
CC(=O)Nc1ccc(NC(=O)c2cc([N+](=O)[O-])cc([N+](=O)[O-])c2)cc1	1	x	-8	-3	0	x	x
Cc1ccccc1C(C(=O)NCc1ccco1)N(CC1CCCO1)C(=O)Cn1nnc2ccccc21 (centres undefined)	-4	-2	9	-2	-1	2	x
CC1CCC(NC(=O)COC(=O)CNC(=O)c2ccc3ccccc3c2)CC1 (centres undefined)	3	x	-2	2	-1	x	x
C=CCN=c1scc(C)n1/N=C/c1ccc(O)c(O)c1	19	-103	0	2	302*	-1	208*
CC(C)=C[C@H]1C[C@H](C)[C@H]2CC[C@H](C)c3c(O)c(O[C@H]4OC[C@H](O)[C@@H](O)[C@@H]4O)c(C)c1c32	x	x	x	-5	x	x	x
COc1ccccc1N1CCN(/N=C/c2ccc(O)c(O)c2)CC1	9	-6	x	x	184*	-9	101*
O=C(CN1CCCCC1)NC(=O)NC1CCCCC1	0	x	2	4	1	x	x
COc1ccc(CCN2CCC(Nc3nc4ccccc4n3Cc3ccc(F)cc3)CC2)cc1	4	x	2	1	56*	-8	44*
Cc1cc(-c2nsc(=O)o2)c(S(C)(=O)=O)s1	-3	25	4	-7	-3	-16	x
CCOC(=O)Cc1csc(NC(=O)Nc2ccc(OC(F)(F)F)cc2)n1	2	39	2	-11	7	x	x

Compound activity from PubChem BioAssay.
